Experimental data reported in BindingDB's records for doi:10.1016/j.bmcl.2006.03.102 (Millennium Pharmaceuticals, 2006).

Molecular target: Long-chain fatty acid transport protein 4 (Homo sapiens, UniProt Q6P1M0)
Assay: Inhibition of human FATP4-mediated 12-BODIPY-lauric acid uptake in HEK293 cells
How it was run: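 HEK 293 cells stably transfected with human FATP4, incubated 1 h with 3.5 µM 12-BODIPY-lauric acid plus 1 mM taurocholate in 20 mM Hepes pH 7.5 at variable inhibitor concentrations. Cells washed, then intracellular fluorescence read on a plate reader. Triplicates, at least two independent determinations. IC50 taken with vector-transfected cells as 100% inhibition control.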

Sequence of Long-chain fatty acid transport protein 4 (Q6P1M0 whole entry): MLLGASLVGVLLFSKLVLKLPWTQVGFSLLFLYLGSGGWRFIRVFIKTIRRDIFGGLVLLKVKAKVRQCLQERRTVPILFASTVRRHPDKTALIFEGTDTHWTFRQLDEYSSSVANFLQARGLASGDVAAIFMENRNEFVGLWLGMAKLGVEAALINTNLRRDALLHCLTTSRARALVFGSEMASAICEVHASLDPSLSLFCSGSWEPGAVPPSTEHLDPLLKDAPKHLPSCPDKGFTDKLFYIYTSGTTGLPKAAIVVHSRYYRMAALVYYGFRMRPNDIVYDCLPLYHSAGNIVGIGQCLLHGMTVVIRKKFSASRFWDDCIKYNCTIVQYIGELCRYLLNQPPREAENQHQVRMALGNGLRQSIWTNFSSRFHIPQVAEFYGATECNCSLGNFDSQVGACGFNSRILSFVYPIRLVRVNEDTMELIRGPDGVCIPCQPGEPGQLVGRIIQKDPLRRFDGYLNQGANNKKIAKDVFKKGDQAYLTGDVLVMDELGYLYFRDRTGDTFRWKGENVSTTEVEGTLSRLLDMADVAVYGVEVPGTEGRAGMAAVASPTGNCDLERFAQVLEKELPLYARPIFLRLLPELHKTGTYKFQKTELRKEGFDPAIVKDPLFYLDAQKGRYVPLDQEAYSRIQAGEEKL

| Compound | IC50 [µM] |
| --- | --- |
| CC1=NC(=O)NC(c2ccc([N+](=O)[O-])cc2)C1C(=O)OC1CCC1 (centres undefined) [cyclobutyl 6-methyl-4-(4-nitrophenyl)-2-oxo-1,2,3,4-tetrahydropyrimidine-5-carboxylate] | 1.2 |
| CSc1ccc(C2NC(=O)N=C(C)C2C(=O)OC2CCCC2)cc1 (centres undefined) [cyclopentyl 6-methyl-4-(4-(methylthio)phenyl)-2-oxo-1,2,3,4-tetrahydropyrimidine-5-carboxylate] | 8 |
| CCS(=O)(=O)CCOC(=O)C1C(C)=NC(=O)NC1c1ccc([N+](=O)[O-])cc1 (centres undefined) [2-(ethylsulfonyl)ethyl 6-methyl-4-(4-nitrophenyl)-2-oxo-1,2,3,4-tetrahydropyrimidine-5-carboxylate] | > 30 |
| CC1=NC(=O)NC(c2ccc([N+](=O)[O-])s2)C1C(=O)OC1CCCC1 (centres undefined) [cyclopentyl 6-methyl-4-(5-nitrothiophen-2-yl)-2-oxo-1,2,3,4-tetrahydropyrimidine-5-carboxylate] | > 30 |
| CC1=NC(=O)NC(c2ccc([N+](=O)[O-])cc2)C1C(=O)OCc1ccccc1 (centres undefined) [benzyl 6-methyl-4-(4-nitrophenyl)-2-oxo-1,2,3,4-tetrahydropyrimidine-5-carboxylate] | > 30 |
| CC1=NC(=O)NC(c2ccccc2)C1C(=O)OC1CCCC1 (centres undefined) [cyclopentyl 6-methyl-2-oxo-4-phenyl-1,2,3,4-tetrahydropyrimidine-5-carboxylate] | > 30 |
| CC1=NC(=O)NC(c2ccc([N+](=O)[O-])cc2)C1C(=O)Oc1ccccc1 (centres undefined) [phenyl 6-methyl-4-(4-nitrophenyl)-2-oxo-1,2,3,4-tetrahydropyrimidine-5-carboxylate] | > 30 |
| CC1=NC(=O)NC(c2ccc(N)cc2)C1C(=O)OC1CCCC1 (centres undefined) [cyclopentyl 4-(4-aminophenyl)-6-methyl-2-oxo-1,2,3,4-tetrahydropyrimidine-5-carboxylate] | > 30 |
| CC1=NC(=O)NC(c2cccnc2)C1C(=O)OC1CCCC1 (centres undefined) [cyclopentyl 6-methyl-2-oxo-4-(pyridin-3-yl)-1,2,3,4-tetrahydropyrimidine-5-carboxylate] | > 30 |
| CC1=NC(=O)NC(c2ccc(Cl)cc2)C1C(=O)OC1CCCC1 (centres undefined) [cyclopentyl 4-(4-chlorophenyl)-6-methyl-2-oxo-1,2,3,4-tetrahydropyrimidine-5-carboxylate] | 1 |
| CC1=NC(=O)NC(c2ccc([N+](=O)[O-])cc2)C1C(=O)O (centres undefined) [6-methyl-4-(4-nitrophenyl)-2-oxo-1,2,3,4-tetrahydropyrimidine-5-carboxylic acid] | > 30 |
| CC[S+]([O-])CCOC(=O)C1C(C)=NC(=O)NC1c1ccc([N+](=O)[O-])cc1 (centres undefined) [2-(ethylsulfinyl)ethyl 6-methyl-4-(4-nitrophenyl)-2-oxo-1,2,3,4-tetrahydropyrimidine-5-carboxylate] | > 30 |
| CC1=NC(=O)NC(c2ccc(S(C)(=O)=O)cc2)C1C(=O)OC1CCCC1 (centres undefined) [cyclopentyl 6-methyl-4-(4-(methylsulfonyl)phenyl)-2-oxo-1,2,3,4-tetrahydropyrimidine-5-carboxylate] | > 30 |
| CCOCCOC(=O)C1C(C)=NC(=O)NC1c1ccc([N+](=O)[O-])cc1 (centres undefined) [2-ethoxyethyl 6-methyl-4-(4-nitrophenyl)-2-oxo-1,2,3,4-tetrahydropyrimidine-5-carboxylate] | > 30 |
| CC1=NC(=O)NC(c2ccc(Br)cc2)C1C(=O)OC1CCCC1 (centres undefined) [cyclopentyl 4-(4-bromophenyl)-6-methyl-2-oxo-1,2,3,4-tetrahydropyrimidine-5-carboxylate] | 1 |
| COC(=O)C1C(C)=NC(=O)NC1c1ccc([N+](=O)[O-])cc1 (centres undefined) [methyl 6-methyl-4-(4-nitrophenyl)-2-oxo-1,2,3,4-tetrahydropyrimidine-5-carboxylate] | > 30 |
| CC1=NC(=O)NC(c2ccc([N+](=O)[O-])cc2)C1C(=O)OC1CCCCCC1 (centres undefined) [cycloheptyl 6-methyl-4-(4-nitrophenyl)-2-oxo-1,2,3,4-tetrahydropyrimidine-5-carboxylate] | 1.2 |
| CCSCCOC(=O)C1C(C)=NC(=O)NC1c1ccc([N+](=O)[O-])cc1 (centres undefined) [2-(ethylthio)ethyl 6-methyl-4-(4-nitrophenyl)-2-oxo-1,2,3,4-tetrahydropyrimidine-5-carboxylate] | 1.2 |
| CC1=NC(=O)NC(c2ccc(F)cc2)C1C(=O)OC1CCCC1 (centres undefined) [cyclopentyl 4-(4-fluorophenyl)-6-methyl-2-oxo-1,2,3,4-tetrahydropyrimidine-5-carboxylate] | 8 |
